Published values gathered from unrelated publications.
Cell line: RPMI-8226
Observed: cell growth or viability

For `COc1cc(Nc2nccc(-c3cnn4nc(OC)ccc34)n2)cc(C(F)(F)F)c1`, the IC50 was 220 nM (ATP luminescence).
With `CC[C@]1(O)C[C@H]2CN(CCc3c([nH]c4ccccc34)[C@@](C(=O)OC)(c3cc4c(cc3OC)N(C=O)[C@H]3[C@@](O)(C(=O)OC)[C@H](OC(C)=O)[C@]5(CC)C=CCN6CC[C@]43[C@@H]65)C2)C1` the IC50 was 17.9 nM (fluorescence; 72 h).
`CC(C)C[C@H](NC(=O)[C@H](Cc1ccccc1)NC(=O)c1cnccn1)B(O)O` gave an IC50 of 3.5 nM (ATP luminescence).
`Cc1cc(C)n(C(=S)[S][Au][PH](CCCCCC[PH]([Au][S]C(=S)n2nc(C)cc2C)(c2ccccc2)c2ccccc2)(c2ccccc2)c2ccccc2)n1` gave a GI50 of 140 nM.
The inhibition of `COc1ccc(C(=O)/C=C/c2c(F)cccc2Cl)cc1S(N)(=O)=O` is reported as 110% (SRB; 10 µM).
For `COc1ccc(C(=O)Nc2cccc(-c3nc(NC(P(=O)(O)O)P(=O)(O)O)c4ccsc4n3)c2)cc1F`, the EC50 was 460 nM (MTS; 72 h).
`COc1cccc(Oc2ccccc2NC(=O)CNC(=O)c2cccc3ccccc23)c1` gave a GI50 of 955 nM (SRB; 48 h).
With `CCC[C@H](Nc1nc(-c2ccc(NC(=O)NCC)c(OC)c2)ncc1C)c1cccnc1` the IC50 was 18.3 nM (fluorescence; 72 h).
With `N[C@@H]1CCCN(c2c(/C=C3\SC(=O)NC3=O)cccc2-c2ccccc2)C1` the GI50 was 2630 nM (thymidine uptake).
With `O=C(Nc1cccc(-c2nc(NC(P(=O)(O)O)P(=O)(O)O)c3ccsc3n2)c1)c1ccc(C(F)(F)F)cc1` the EC50 was 710 nM (MTS; 72 h).
For `COc1ccc(C(=O)/C=C/c2ccc(Cl)c(Cl)c2)cc1S(N)(=O)=O`, the inhibition was 107% (SRB; 10 µM).
The EC50 of `CC(C)C[C@H](NC(=O)[C@H](Cc1ccccc1)NC(=O)c1cnccn1)B(O)O` is reported as 3.9 nM (ATP luminescence).
`C=CC(=O)N1CCC[C@@H](n2nc(-c3ccc(Oc4ccccc4)cc3)c3c(N)ncnc32)C1` gave a GI50 of > 10000 nM (48 h).
